Measurements taken from ChEMBL document CHEMBL1133734, “Synthesis and evaluation of nitroheterocyclic phosphoramidates as hypoxia-selective alkylating agents” (2000).

Assays:
MCF7 = test: Tested in vitro for cytotoxicity against MCF-7/WT wild-type human breast cancer cells; assay type: functional
Outline: (§1)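 Clonogenic assay. Cells were suspended in unsupplemented medium at 2-30 000 cells/mL and exposed 2 h at 37 °C, 5% CO2 to 1-400 µM drug (final), with the top dose chosen to give >99% kill. Drug stocks were made in medium or ethanol. After washing, cells were plated at 2-3 dilutions. Colonies of ≥50 cells were stained with crystal violet at 8 days (B16) or 14 days (MCF-7). LC99 was taken by linear regression of log surviving fraction vs concentration.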

MCF7-CP = test: Tested in vitro for cytotoxicity against MCF-7/CP 4-hydroperoxycyclophosphamide-resistant human breast cancer cells; assay type: functional; outline: as §1
B16 = test: Tested in vitro for cytotoxicity against B16 murine melanoma cells; assay type: functional, Mus musculus; outline: as §1
HT-29 [1] = test: Tested in vitro for cytotoxicity against HT-29 human colon carcinoma cells under aerobic condition; assay type: functional
Outline: (§2)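 HT-29 colon cells were grown in α-MEM with 10% FBS and given a 4-h drug exposure under aerobic or hypoxic conditions in a clonogenic assay run in duplicate. The top dose was chosen to give >99% kill. LC99 (1% colony survival versus untreated controls) was taken by linear regression of log surviving fraction vs drug concentration.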

[2] = Ratio of lethal conc. under aerobic to hypoxic condition in HT-29 cells; assay type: functional
Outline: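 HT-29 hypoxic selectivity. Aerobic and hypoxic LC99 values (concentration cutting clonogenic survival by 2 log units) come from the log-linear portion of each survival curve after 4-h drug treatment, assayed in duplicate. The ratio is aerobic LC99 over hypoxic LC99.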

HT-29 [3] = test: Tested in vitro for cytotoxicity against HT-29 human colon carcinoma cells under hypoxic condition; assay type: functional; outline: as §2

| Compound | LC99 (MCF7) [µM] | LC99 (MCF7-CP) [µM] | LC99 (B16) [µM] | LC99 (HT-29 [1]) [µM] | Ratio [2] | LC99 (HT-29 [3]) [µM] |
| --- | --- | --- | --- | --- | --- | --- |
| O=P1(N(CCCl)CCCl)NC(OO)CCO1 (stereo not drawn) [PERFOSFAMIDE] | 14 | 145 | 11 |  |  |  |
| O=[N+]([O-])c1ccc(COP(=O)(N(CCBr)CCBr)N(CCBr)CCBr)s1 | 2.4 | 1.9 | 1.1 |  |  |  |
| O=[N+]([O-])c1ccc(COP(=O)(N(CCCl)CCCl)N(CCCl)CCCl)o1 | 20 | 22 | 9.3 | 12 | 3.5 | 3.4 |
| O=P(OCc1ccco1)(N(CCCl)CCCl)N(CCCl)CCCl | 300 | 230 | 53 |  |  |  |
| CN(C)c1cc(COP(N)(=O)N(CCBr)CCBr)sc1[N+](=O)[O-] (stereo not drawn) | 88 | 110 | 52 | 180 | 20 | 8.9 |
| Cn1c(COP(=O)(N(CCCl)CCCl)N(CCCl)CCCl)ccc1[N+](=O)[O-] | 205 | 245 | 70 |  |  |  |
| O=[N+]([O-])c1ccc(COP(=O)(N(CCCl)CCCl)N(CCCl)CCCl)s1 | 7.9 | 6.5 | 5.1 | 10.8 | 1.7 | 6.2 |
| NP(=O)(OCc1cc(Br)c([N+](=O)[O-])s1)N(CCBr)CCBr (stereo not drawn) | 0.62 | 1.3 | 0.44 | 0.91 | 3.6 | 0.25 |
| O=P(OCc1cccs1)(N(CCCl)CCCl)N(CCCl)CCCl | 211 | 205 | 120 |  |  |  |
| NC(=O)c1cc(COP(N)(=O)N(CCBr)CCBr)sc1[N+](=O)[O-] (stereo not drawn) | 1.6 | 1.5 | 1.4 | 0.73 | 2.2 | 0.33 |
| Cn1c(COP(=O)(N(CCBr)CCBr)N(CCBr)CCBr)ccc1[N+](=O)[O-] | 57 | 51 | 14 |  |  |  |
| O=[N+]([O-])c1ccc(COP(=O)(N(CCBr)CCBr)N(CCBr)CCBr)o1 | 1.9 | 2.3 | 1.7 |  |  |  |
| Cn1c([N+](=O)[O-])cnc1COP(=O)(N(CCCl)CCCl)N(CCCl)CCCl | >600 | >600 | 150 | >600 | >20 | 28 |
| N#Cc1cc(COP(N)(=O)N(CCBr)CCBr)sc1[N+](=O)[O-] (stereo not drawn) | 0.11 | 0.24 | 0.45 | 0.62 | 2.8 | 0.22 |
